# ChEMBL document CHEMBL4406867, “Synthesis and antidepressant effect of novel aralkyl piperazine and piperidine derivatives targeting SSRI/5-HT1A/5-HT7” (Bioorg Med Chem Lett, 2019)
# Test system: not listed separately
# Experiment: Clearance in human liver microsomes at 1 uM in presence of NADPH generating system measured for 10 to 90 mins by LC-MS/MS analysis
# Type: ADME, Microsome
# Procedure, shortened: (§1)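 Human liver microsomes; metabolic stability as half-life (min) and clearance (μL/min/mg).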
row,Compound,CLH [µL/min/mg]
1,N#Cc1ccc2[nH]cc(CCCCN3CCN(c4ccc5oc(C(N)=O)cc5c4)CC3)c2c1 [VILAZODONE],26
2,Cc1ccc(Sc2ccccc2N2CCNCC2)c(C)c1 [VORTIOXETINE],6.47
3,COc1ccc2c(c1)[C@]13CCCC[C@@H]1[C@H](C2)N(C)CC3 [DEXTROMETHORPHAN],31
4,Fc1ccc(C2CCN(CCCc3c[nH]c4ccc(F)cc34)CC2)c(-c2ccccc2)c1,27.8

# Test system: not listed separately
# Experiment: Clearance in rat liver microsomes at 1 uM in presence of NADPH generating system measured for 10 to 90 mins by LC-MS/MS analysis
# Type: ADME, Microsome
# Procedure, shortened: (§2)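 Rat liver microsomes; stability expressed as t1/2 (min) and intrinsic clearance (μL/min/mg).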
row,Compound,CLH [µL/min/mg]
1,Fc1ccc(N2CCN(CCCc3c[nH]c4ccc(F)cc34)CC2)c(-c2cncnc2)c1,209
2,Fc1ccc(N2CCN(CCCc3c[nH]c4ccc(F)cc34)CC2)c(-c2cccnc2)c1,240
3,N#Cc1ccc2[nH]cc(CCCCN3CCN(c4ccc5oc(C(N)=O)cc5c4)CC3)c2c1 [VILAZODONE],48.6
4,Fc1ccc2[nH]cc(CCCN3CCN(c4nsc5ccccc45)CC3)c2c1,397
5,Fc1ccc2c(C3CCN(CCCc4c[nH]c5ccc(F)cc45)CC3)noc2c1,301
6,Fc1ccc(N2CCN(CCCc3c[nH]c4ccc(F)cc34)CC2)c(-c2ccoc2)c1,134
7,Cc1ccc(Sc2ccccc2N2CCNCC2)c(C)c1 [VORTIOXETINE],153
8,Fc1ccc(C2CCN(CCCc3c[nH]c4ccc(F)cc34)CC2)c(-c2ccccc2)c1,28.5

# Test system: Mus musculus
# Experiment: Antidepressant activity in ICR mouse assessed as decrease in immobility time at 20 mg/kg, po administrated for daily for 7 days measured 1 hr post last dose by forced swim test relative to control
# Type: functional
# Parameters: scale not given: the % may be the effect or the level left
# Procedure, shortened: (§3)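 Male ICR mice dosed orally once daily for 7 days at 10, 20 or 40 mg/kg/day; immobility time scored in forced swim test against vehicle group; n = 10 per group, mean ± SEM.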
row,Compound,Activity [%]
1,Fc1ccc(C2CCN(CCCc3c[nH]c4ccc(F)cc34)CC2)c(-c2ccccc2)c1,47

# Target: T1, 5-hydroxytryptamine receptor 1A (Homo sapiens, UniProt P08908)
# T1 sequence (P08908 whole entry): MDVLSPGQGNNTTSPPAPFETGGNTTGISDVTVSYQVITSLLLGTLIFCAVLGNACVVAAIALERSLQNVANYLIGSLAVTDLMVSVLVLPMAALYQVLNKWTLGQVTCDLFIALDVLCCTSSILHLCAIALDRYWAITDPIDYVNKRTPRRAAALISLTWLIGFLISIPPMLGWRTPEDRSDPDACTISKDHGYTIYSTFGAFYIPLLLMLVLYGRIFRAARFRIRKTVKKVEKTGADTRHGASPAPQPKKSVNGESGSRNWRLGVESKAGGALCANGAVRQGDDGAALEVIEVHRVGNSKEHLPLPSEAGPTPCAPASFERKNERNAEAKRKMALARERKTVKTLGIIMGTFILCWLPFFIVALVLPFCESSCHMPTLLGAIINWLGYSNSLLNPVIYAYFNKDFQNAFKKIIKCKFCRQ
# Experiment: Agonist activity at human recombinant 5HT1A receptor (unknown origin) stably expressed in CHO-K1 incubated for 30 mins by [35S]GTPgammaS binding assay
# Type: functional
row,Compound,EC50 [nM]
1,Fc1ccc(C2CCN(CCCc3c[nH]c4ccc(F)cc34)CC2)c(-c2ccccc2)c1,1180

# Test system: Mus musculus
# Experiment: Antidepressant activity in ICR mouse assessed as decrease in immobility time at 10 mg/kg, po administrated for daily for 7 days measured 1 hr post last dose by tail suspension test relative to control
# Type: functional
# Parameters: scale not given: the % may be the effect or the level left
# Procedure, shortened: (§4)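 Male ICR mice given oral doses once daily for 7 days (10, 20, 40 mg/kg/day); immobility time recorded in tail suspension test versus control group.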
row,Compound,Activity [%]
1,Fc1ccc(C2CCN(CCCc3c[nH]c4ccc(F)cc34)CC2)c(-c2ccccc2)c1,28

# Target: T2, 5-hydroxytryptamine receptor 7 (Homo sapiens, UniProt P34969)
# Experiment: Displacement of [3H]-LSD from 5HT7 receptor (unknown origin) expressed in CHO cell membranes incubated for 120 mins by scintillation counting method
# T2 sequence (P34969 whole entry): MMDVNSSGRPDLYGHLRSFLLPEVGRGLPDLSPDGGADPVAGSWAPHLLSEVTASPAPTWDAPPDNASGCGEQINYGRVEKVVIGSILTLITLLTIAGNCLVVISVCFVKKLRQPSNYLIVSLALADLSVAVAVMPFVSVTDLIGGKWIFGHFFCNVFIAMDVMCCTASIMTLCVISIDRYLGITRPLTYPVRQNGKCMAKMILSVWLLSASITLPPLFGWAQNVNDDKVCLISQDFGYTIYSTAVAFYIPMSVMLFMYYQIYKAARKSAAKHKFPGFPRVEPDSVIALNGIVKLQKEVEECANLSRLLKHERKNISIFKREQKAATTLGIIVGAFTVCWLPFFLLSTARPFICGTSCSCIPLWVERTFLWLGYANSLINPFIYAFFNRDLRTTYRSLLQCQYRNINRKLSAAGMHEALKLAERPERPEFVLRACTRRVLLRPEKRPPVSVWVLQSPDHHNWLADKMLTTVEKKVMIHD
row,Compound,Ki [nM]
1,N#Cc1ccc2[nH]cc(CCCCN3CCN(c4ccc5oc(C(N)=O)cc5c4)CC3)c2c1 [VILAZODONE],3900
2,Fc1ccc2[nH]cc(CCCN3CCN(c4nsc5ccccc45)CC3)c2c1,2.2
3,Fc1ccc(N2CCN(CCCc3c[nH]c4ccc(F)cc34)CC2)c(-c2ccoc2)c1,11

# Test system: Mus musculus
# Experiment: Antidepressant activity in ICR mouse assessed as decrease in immobility time at 40 mg/kg, po administrated for daily for 7 days measured 1 hr post last dose by forced swim test relative to control
# Type: functional
# Parameters: scale not given: the % may be the effect or the level left
# Procedure, shortened: as §3
row,Compound,Activity [%]
1,Cc1ccc(Sc2ccccc2N2CCNCC2)c(C)c1 [VORTIOXETINE],35
2,Fc1ccc(C2CCN(CCCc3c[nH]c4ccc(F)cc34)CC2)c(-c2ccccc2)c1,43

# Test system: Mus musculus
# Experiment: Antidepressant activity in ICR mouse assessed as decrease in immobility time at 40 mg/kg, po administrated for daily for 7 days measured 1 hr post last dose by tail suspension test relative to control
# Type: functional
# Parameters: scale not given: the % may be the effect or the level left
# Procedure, shortened: as §4
row,Compound,Activity [%]
1,N#Cc1ccc2[nH]cc(CCCCN3CCN(c4ccc5oc(C(N)=O)cc5c4)CC3)c2c1 [VILAZODONE],60
2,Fc1ccc(C2CCN(CCCc3c[nH]c4ccc(F)cc34)CC2)c(-c2ccccc2)c1,43

# Test system: Mus musculus
# Experiment: Antidepressant activity in ICR mouse assessed as decrease in immobility time at 10 mg/kg, po administrated for daily for 7 days measured 1 hr post last dose by forced swim test relative to control
# Type: functional
# Parameters: scale not given: the % may be the effect or the level left
# Procedure, shortened: as §3
row,Compound,Activity [%]
1,Fc1ccc(C2CCN(CCCc3c[nH]c4ccc(F)cc34)CC2)c(-c2ccccc2)c1,29

# Target: T2, 5-hydroxytryptamine receptor 7
# Type: functional
row,Compound,IC50 [nM]
1,Fc1ccc(C2CCN(CCCc3c[nH]c4ccc(F)cc34)CC2)c(-c2ccccc2)c1,650

# Test system: not listed separately
# Experiment: Half life in rat liver microsomes at 1 uM in presence of NADPH generating system measured for 10 to 90 mins by LC-MS/MS analysis
# Type: ADME, Microsome
# Procedure, shortened: as §2
row,Compound,half-life at 1 µM [min]
1,Fc1ccc(N2CCN(CCCc3c[nH]c4ccc(F)cc34)CC2)c(-c2cncnc2)c1,6.6
2,Fc1ccc(N2CCN(CCCc3c[nH]c4ccc(F)cc34)CC2)c(-c2cccnc2)c1,5.8
3,N#Cc1ccc2[nH]cc(CCCCN3CCN(c4ccc5oc(C(N)=O)cc5c4)CC3)c2c1 [VILAZODONE],28.5
4,Fc1ccc2[nH]cc(CCCN3CCN(c4nsc5ccccc45)CC3)c2c1,3.5
5,Fc1ccc2c(C3CCN(CCCc4c[nH]c5ccc(F)cc45)CC3)noc2c1,4.6
6,Fc1ccc(N2CCN(CCCc3c[nH]c4ccc(F)cc34)CC2)c(-c2ccoc2)c1,10.3
7,Fc1ccc(C2CCN(CCCc3c[nH]c4ccc(F)cc34)CC2)c(-c2ccccc2)c1,48.6

# Test system: not listed separately
# Experiment: Half life in human liver microsomes at 1 uM in presence of NADPH generating system measured for 10 to 90 mins by LC-MS/MS analysis
# Type: ADME, Microsome
# Procedure, shortened: as §1
row,Compound,half-life at 1 µM [min]
1,N#Cc1ccc2[nH]cc(CCCCN3CCN(c4ccc5oc(C(N)=O)cc5c4)CC3)c2c1 [VILAZODONE],53.3
2,Cc1ccc(Sc2ccccc2N2CCNCC2)c(C)c1 [VORTIOXETINE],214
3,COc1ccc2c(c1)[C@]13CCCC[C@@H]1[C@H](C2)N(C)CC3 [DEXTROMETHORPHAN],44.7
4,Fc1ccc(C2CCN(CCCc3c[nH]c4ccc(F)cc34)CC2)c(-c2ccccc2)c1,49.9

# Test system: Mus musculus
# Experiment: Antidepressant activity in ICR mouse assessed as decrease in immobility time at 20 mg/kg, po administrated for daily for 7 days measured 1 hr post last dose by tail suspension test relative to control
# Type: functional
# Parameters: scale not given: the % may be the effect or the level left
# Procedure, shortened: as §4
row,Compound,Activity [%]
1,Fc1ccc(C2CCN(CCCc3c[nH]c4ccc(F)cc34)CC2)c(-c2ccccc2)c1,35

# Target: Sodium-dependent serotonin transporter (Rattus norvegicus) (UniProt P31652)
# Experiment: Inhibition of rat synaptosomes 5HT transporter assessed as reduction in [3H]serotonin reuptake at 10 uM incubated for 15 mins by scintillation counting method relative to control
# Type: subcellular
# Procedure, shortened: (§5)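 Single-concentration screen at 10 μM, reported as percent inhibition; 5-HT1A by [3H]-8-OH-DPAT displacement from HEK-293 membrane homogenates, 5-HT7 by [3H]-LSD displacement from CHO membrane homogenates, SERT by [3H]-5-HT uptake into rat brain synaptosomes.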
# Sodium-dependent serotonin transporter (Rattus norvegicus), sequence (P31652 whole entry): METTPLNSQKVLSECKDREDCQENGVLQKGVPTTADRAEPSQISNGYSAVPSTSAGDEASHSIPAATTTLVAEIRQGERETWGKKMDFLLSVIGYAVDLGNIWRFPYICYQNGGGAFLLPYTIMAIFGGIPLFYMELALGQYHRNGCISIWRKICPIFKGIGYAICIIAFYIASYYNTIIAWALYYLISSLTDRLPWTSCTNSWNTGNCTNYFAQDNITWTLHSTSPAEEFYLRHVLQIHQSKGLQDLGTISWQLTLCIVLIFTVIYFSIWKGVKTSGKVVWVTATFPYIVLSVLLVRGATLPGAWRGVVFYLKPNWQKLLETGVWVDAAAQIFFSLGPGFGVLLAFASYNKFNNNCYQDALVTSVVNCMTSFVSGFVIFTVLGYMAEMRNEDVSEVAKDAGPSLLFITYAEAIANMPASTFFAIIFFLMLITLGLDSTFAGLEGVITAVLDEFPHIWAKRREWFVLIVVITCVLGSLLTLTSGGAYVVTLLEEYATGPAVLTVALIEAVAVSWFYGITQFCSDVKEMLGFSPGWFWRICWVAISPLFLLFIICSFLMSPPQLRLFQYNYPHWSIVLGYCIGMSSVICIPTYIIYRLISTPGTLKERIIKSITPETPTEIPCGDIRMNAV
row,Compound,inhibition [%]
1,Fc1ccc(N2CCN(CCCc3c[nH]c4ccc(F)cc34)CC2)c(-c2cncnc2)c1,102
2,Fc1ccc(N2CCN(CCCc3c[nH]c4ccc(F)cc34)CC2)c(-c2cccnc2)c1,104

# Target: T1, 5-hydroxytryptamine receptor 1A
# Experiment: Displacement of [3H]-8-OH-DPAT from 5HT1A receptor (unknown origin) expressed in HEK293 cells membranes incubated for 60 mins by scintillation counting method
# Type: cell membranes
row,Compound,Ki [nM]
1,Fc1ccc2[nH]cc(CCCN3CCN(c4nsc5ccccc45)CC3)c2c1,1.6
2,Fc1ccc(N2CCN(CCCc3c[nH]c4ccc(F)cc34)CC2)c(-c2ccoc2)c1,15

# Target: Sodium-dependent serotonin transporter (Rattus norvegicus, UniProt P31652)
# Experiment: Inhibition of rat synaptosomes 5HT transporter assessed as reduction in [3H]serotonin reuptake incubated for 15 mins by scintillation counting method
# Type: subcellular
# Sodium-dependent serotonin transporter, sequence (P31652 whole entry): as above
row,Compound,IC50 [nM]
1,Fc1ccc2[nH]cc(CCCN3CCN(c4nsc5ccccc45)CC3)c2c1,1.1
2,Fc1ccc2c(C3CCN(CCCc4c[nH]c5ccc(F)cc45)CC3)noc2c1,0.92
3,Fc1ccc(N2CCN(CCCc3c[nH]c4ccc(F)cc34)CC2)c(-c2ccoc2)c1,3
4,Fc1ccc(C2CCN(CCCc3c[nH]c4ccc(F)cc34)CC2)c(-c2ccccc2)c1,14

# Target: T2, 5-hydroxytryptamine receptor 7
# Experiment: Displacement of [3H]-LSD from 5HT7 receptor (unknown origin) expressed in CHO cell membranes at 10 uM incubated for 120 mins by scintillation counting method relative to control
# Procedure, shortened: as §5
row,Compound,inhibition [%]
1,Fc1ccc(N2CCN(CCCc3c[nH]c4ccc(F)cc34)CC2)c(-c2cncnc2)c1,90.9
2,Fc1ccc(N2CCN(CCCc3c[nH]c4ccc(F)cc34)CC2)c(-c2cccnc2)c1,100
3,Fc1ccc2c(C3CCN(CCCc4c[nH]c5ccc(F)cc45)CC3)noc2c1,99.8

# Target: T3, 5-hydroxytryptamine receptor 1A (Homo sapiens) (UniProt P08908)
# T3 sequence (whole entry): T1 sequence (P08908 whole entry)
# Experiment: Displacement of [3H]-8-OH-DPAT from 5HT1A receptor (unknown origin) expressed in HEK293 cells membranes at 10 uM incubated for 60 mins by scintillation counting method relative to control
# Type: cell membranes
# Procedure, shortened: as §5
row,Compound,inhibition [%]
1,Fc1ccc(N2CCN(CCCc3c[nH]c4ccc(F)cc34)CC2)c(-c2cncnc2)c1,98.8
2,Fc1ccc(N2CCN(CCCc3c[nH]c4ccc(F)cc34)CC2)c(-c2cccnc2)c1,99.1
3,Fc1ccc2c(C3CCN(CCCc4c[nH]c5ccc(F)cc45)CC3)noc2c1,101

# Test system: Mus musculus
# Experiment: Antidepressant activity in orally dosed ICR mouse assessed as decrease in immobility time measured 1 hr post last dose by tail suspension test
# Type: functional, organism-based
# Procedure, shortened: as §4
row,Compound,Activity
1,Fc1ccc(C2CCN(CCCc3c[nH]c4ccc(F)cc34)CC2)c(-c2ccccc2)c1,Dose-dependent effect

# Test system: Mus musculus
# Experiment: Antidepressant activity in orally dosed ICR mouse assessed as decrease in immobility time measured 1 hr post last dose by forced swim test
# Type: functional, organism-based
# Procedure, shortened: as §3
row,Compound,Activity
1,Fc1ccc(C2CCN(CCCc3c[nH]c4ccc(F)cc34)CC2)c(-c2ccccc2)c1,Dose-dependent effect
